Measurements gathered from unrelated publications.
Protocols differ between the studies behind these lines.

SMILES | target or system | test | test system | conditions | measurement | result
C=CS(=O)(=O)c1ccc(Nc2nc(OCC3CCCCC3)c3nc[nH]c3n2)cc1 |  |  | male BALB/c mouse, plasma | intraperitoneal, 20 mg/kg, single dose | MRT(0-t) | 2.26 h
CCCCCNC[C@H](O)c1cc(Cl)cc2c1-c1ccc(Cl)cc1C2 | HepG2 | cell growth or viability |  | 48 h | CC50 | 6.3 µM
CC(=O)O[C@@]12CO[C@@H]1C[C@H](O)[C@@]1(C)C(=O)[C@H](O)C3=C(C)[C@@H](OC(=O)[C@H](O)[C@@H](NC(=O)OC(C)(C)C)c4ccccc4)C[C@@](O)([C@@H](OC(=O)c4ccccc4)[C@H]21)C3(C)C |  |  | male Kunming mouse, lung | oral, 20 mg/kg | MRT | 1.8 h
CCN1CCN(Cc2ccc(NC(=O)c3ccc(C)c(NC(=O)c4cncc(-c5cccs5)c4)c3)cc2C(F)(F)F)CC1 |  |  | mouse, plasma | intraperitoneal, 20 mg/kg, single dose | MRT | 3.52 h
CC[S+]([O-])c1nc(-c2cccc(OCc3ccccc3)c2)cc(C(F)(F)F)n1 (centres unmarked) | HEK-293T | cell growth or viability, ATP luminescence |  | 24 h | CC50 | 20 µM
CCCCCCCCNCC(O)c1cc(Cl)cc2c1-c1ccc(Cl)cc1C2 (racemic) | HepG2 | cell growth or viability |  | 48 h | CC50 | 5.9 µM
CCOc1ccc(N(C)S(=O)(=O)c2cc(Cl)sc2C(=O)Nc2cc(Cl)cc(C(=O)O)c2)cc1OC |  |  | male C57BL/6 mouse, brain | intraperitoneal, 10 mg/kg | MRT(0-inf) | 0.854 h
CCS(=O)(=O)c1nc(C)cc(-c2ccccc2)n1 | HEK-293T | cell growth or viability, ATP luminescence |  | 24 h | CC50 | > 60 µM
